Reference: ChEMBL document CHEMBL1135577, “Synthesis and biological evaluation of structurally highly modified analogues of the antimitotic natural product curacin A” (J Med Chem, 2002)

What was measured:
PC-3 [1] = experiment: 50% Growth inhibitory concentration by using PC -3 human prostate carcinoma cell lines (48h continuous exposure); type: functional; settings: PC-3, 48 h
Summary of the method: (§1)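 Cultured human tumor cells were seeded at 500-2000 cells/well, allowed to attach for 48 h, then exposed continuously for 48 h to DMSO vehicle or agent at five concentrations (e.g., 50-0.08 μM, 10-0.016 μM or 1-0.0016 μM series), each in quadruplicate. A time-zero plate was included. Cell number was read by MTS/phenazine methanesulfonate at A490-A630. Values are means (N = 4 over 10 concentrations) ± SD.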

A2780 [2] = experiment: Tested for colchicine binding inhibition, using human ovarian cancer cell lines (at 5 uM ); type: functional
Summary of the method: (§2)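 [3H]colchicine (5 μM) was incubated with 1 μM tubulin and agent (1-250 μM) or DMSO vehicle (5% v/v) at 30 °C for 15 min or 37 °C for 10 min, in 1 M monosodium glutamate, 0.1 M glucose-1-phosphate, 1 mM MgCl2, 1 mM GTP and 0.5 mg/mL BSA. Samples were filtered through DEAE-cellulose and counted by scintillation. Values are means (N = 9 over four concentrations) ± SD.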

2008 [3] = experiment: 50% Growth inhibitory concentration( GI 50 ) by using 2008 human ovarian carcinoma cell lines.; type: functional; summary of the method: as §1
A2780 [4] = experiment: Compound was tested for Tubulin polymerization inhibition by using human ovarian cancer cell lines.; type: functional
Summary of the method: (§3)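 Tubulin (10 μM final, 1 mg/mL) was preincubated with agent in DMSO (4% v/v final) and 0.8 M monosodium glutamate for 15 min at 30 °C, then cooled to 0 °C and GTP (0.4 mM final) added. Turbidity at 350 nm was followed for 20 min at 30 °C. […] Values are averages of two determinations.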

MCF7 = experiment: Tested for 50% growth inhibitory concentration by using MCF-7 cell lines.; type: functional; settings: Homo sapiens; summary of the method: as §1
Tubulin (Bos taurus) = experiment: Inhibition of tubulin polymerization of purified bovine brain tubulin
A2780 [5] = experiment: Inhibition of tubulin polymerization in analogy of ca.; type: functional, cell-based; settings: Homo sapiens; summary of the method: as §3
[6] = Average growth inhibition activity in analogy of ca.; type: functional; summary of the method: as §1
A2780 [7] = experiment: Compound was tested for Tubulin polymerization inhibition by using human ovarian carcinoma cell lines.; type: functional; summary of the method: as §3
MDA-MB-231 = experiment: Compound was tested for 50% Growth Inhibitory concentration by using MDA-MB-231 cell lines.; type: functional; settings: Homo sapiens; summary of the method: as §1
PC-3 [8] = experiment: Compound was tested for 50% growth inhibitory concentration by using human prostate carcinoma cell lines (PC -3); type: functional; summary of the method: as §1
2008 [9] = experiment: Compound was tested for 50% growth inhibitory concentration by using human ovarian carcinoma cell lines (2008); type: functional; summary of the method: as §1
A2780 [10] = experiment: Compound tested for colchicine Binding Inhibition by using human ovarian carcinoma cell line (at 5 uM ); type: functional; summary of the method: as §2
A2780 [11] = experiment: Compound was tested for colchicine Binding Inhibition by using human ovarian carcinoma cell line (at 5 uM ); type: functional; summary of the method: as §2
A2780 [12] = experiment: Compound was tested for 50% Growth Inhibitory concentration by using A2780 cell lines.; settings: Homo sapiens

SMILES | inhibition at 5 µM (A2780 [2]) [%] | GI50 (MCF7) [nM] | IC50 (Tubulin (Bos taurus)) [nM] | also measured
COc1cc(/C=C/CC/C=C/C=C(\C)CCC(O)c2cccs2)cc(OC)c1OC (configuration not stated) | < 10 | – | – | GI50 (PC-3 [1]): 35 µM; GI50 2008 [3]: 21000 nM; TPI (A2780 [4]): 25%
COc1cc(/C=C\CC/C=C/C=C(\C)CCC(O)c2cccs2)cc(OC)c1OC (configuration not stated) | 39 | – | – | GI50 2008 [3]: 280 nM; TPI (A2780 [4]): >95%
C=CC[C@@H](CC/C(C)=C/C=C/CC/C=C\[C@@H]1COC(C(C)(C)C)=N1)OC | < 10 | – | – | GI50 (PC-3 [1]): 6.2 µM; GI50 2008 [3]: 450 nM; TPI (A2780 [4]): 0%
C=CC[C@@H](CC/C(C)=C\C=C\CC/C=C\[C@@H]1CSC([C@@H]2C[C@@H]2C)=N1)OC [CURACIN C] | 10 | 3600 | 2300 | –
C=CC[C@@H](CC/C(C)=C/C=C/CC/C=C\c1coc(C(C)(C)C)n1)OC | < 10 | – | – | GI50 (PC-3 [1]): > 50 µM; GI50 2008 [3]: > 50000 nM; TPI (A2780 [4]): 51%
C=CCCC1=N[C@H](/C=C\CC/C=C/C=C(\C)CC[C@H](CC=C)OC)CS1 | 83 | 300 | 920 | –
COc1cc(/C=C\CC/C=C/C=C(\C)CCC(O)c2cc3ccccc3o2)cc(OC)c1OC (configuration not stated) | – | – | – | IC50 (A2780 [5]): 1000 nM; GI50 [6]: 250 nM
C=CC[C@@H](CC/C(C)=C/C=C/CC/C=C\[C@@H]1CSC(C(C)(C)C)=N1)OC | 35 | – | – | GI50 (PC-3 [1]): 0.13 µM; GI50 2008 [3]: 220 nM; TPI (A2780 [4]): 100%
C=CC[C@@H](CC/C(C)=C/C=C/CC/C=C\[C@@H]1CSC([C@H]2C[C@H]2C)=N1)OC | 48 | 360 | 2100 | –
COc1cc(COCCC/C=C/C=C(\C)CCC(O)c2cccs2)cc(OC)c1OC (configuration not stated) | – | – | – | TPI (A2780 [7]): 7%; GI50 (MDA-MB-231): > 50000 nM; GI50 (PC-3 [8]): 18 µM; GI50 2008 [9]: 15 µM; inhibition at 5 µM (A2780 [10]): < 10%
C=CCC1(CC/C(C)=C/C=C/CC/C=C\[C@@H]2CSC([C@@H]3C[C@@H]3C)=N2)OCCO1 | 92 | 30 | 780 | –
COc1cc(/C=N\OC[C@H]2C[C@@H]2C2C[C@]2(C)CCC(O)c2cccs2)cc(OC)c1OC (some centres not stated) | – | – | – | TPI (A2780 [7]): 26%; GI50 (MDA-MB-231): 980 nM; GI50 (PC-3 [8]): 1.2 µM; inhibition at 5 µM (A2780 [11]): < 10%; GI50 2008 [9]: 9.9 µM
C=CC[C@@H](CC/C(C)=C/C=C\CC/C=C\[C@@H]1CSC([C@@H]2C[C@@H]2C)=N1)OC [CURACIN B] | 56 | 320 | 820 | –
C=CC[C@H](O)CC/C(C)=C/C=C/CC/C=C\C1CSC([C@@H]2C[C@@H]2C)=N1 (some centres not stated) | 82 | 450 | 870 | –
C=CC[C@@H](CC/C(C)=C/C=C/CC/C=C\[C@H]1CSC([C@@H]2C[C@@H]2C)=N1)OC | 3 | > 1000 | 5500 | –
CCC[C@@H](CC/C(C)=C/C=C/CC/C=C\[C@@H]1CSC([C@@H]2C[C@@H]2C)=N1)OC | 85 | 50 | 1200 | –
C=CC[C@@H](CC/C(C)=C/C=C/CC/C=C\[C@@H]1CSC([C@@H]2C[C@@H]2C)=N1)OCOC | 81 | 220 | 640 | –
C=CC[C@@H](CC/C(C)=C/C=C/CC/C=C\[C@H](CSC)NC(C)=O)OC | 12 | 5200 | 3300 | –
COC[C@H]1C[C@H]1C1=NC(COC/C=C(\C)CC/C=C(\C)CCC=C(C)C)CS1 (some centres not stated) | – | – | – | GI50 (A2780 [12]): > 25 µM
